According to ChEMBL document CHEMBL1268841, “Synthesis and antifungal activity of benzofuran-5-ols” (2010):
In brackets after ≈: the same amount, converted by molar mass.

Assays:
Format in all cases: functional
Candida tropicalis = test: Antifungal activity against Candida tropicalis KCCM 50662 after 1 day; settings: KCCM 50662, 24 h
How it was run: (§1)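 MIC found by twofold broth dilution in modified Sabouraud dextrose broth. Approximately 1 × 10⁵ cells/mL inoculated. Final agent concentrations ranged from 0.2 to 50.0, compared against fluconazole and 5-fluorocytosine. Read after 1 day at 37 °C.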

Aspergillus niger = test: Antifungal activity against Aspergillus niger KCTC 1231 after 2 days; settings: KCTC 1231, 48 h
How it was run: (§2)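 Twofold broth dilution in modified Sabouraud dextrose broth. Inoculum about 1 × 10⁵ cells/mL. Agents tested at final concentrations of 0.2 to 50.0, with fluconazole and 5-fluorocytosine as standards.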

Aspergillus flavus = test: Antifungal activity against Aspergillus flavus KCCM 11899 after 2 days; settings: KCCM 11899, 48 h; how it was run: as §2
Candida albicans = test: Antifungal activity against Candida albicans KCCM 50235 after 1 day; settings: KCCM 50235, 24 h; how it was run: as §1
Pichia kudriavzevii = test: Antifungal activity against Candida krusei KCCM 11655 after 1 day; settings: KCCM 11655, 24 h; how it was run: as §1
Cryptococcus neoformans = test: Antifungal activity against Cryptococcus neoformans KCCM 50564 after 1 day; settings: KCCM 50564, 24 h; how it was run: as §1

COC(=O)c1c(N)oc2c(C)c(C)c(O)c(Sc3ccc(C)cc3)c12
MIC (Candida tropicalis): 25 µg/mL (≈ 69.9 µM) | MIC (Aspergillus niger): 25 µg/mL (≈ 69.9 µM) | MIC (Aspergillus flavus): 25 µg/mL (≈ 69.9 µM) | MIC (Candida albicans): 25 µg/mL (≈ 69.9 µM) | MIC (Pichia kudriavzevii): 3.2 µg/mL (≈ 8.95 µM) | MIC (Cryptococcus neoformans): 6.3 µg/mL (≈ 17.6 µM)

Cc1cc2oc(N)c(C#N)c2cc1O
MIC (Candida tropicalis): > 50 µg/mL | MIC (Aspergillus niger): > 50 µg/mL | MIC (Aspergillus flavus): 12.5 µg/mL (≈ 66.4 µM) | MIC (Candida albicans): 50 µg/mL (≈ 266 µM) | MIC (Pichia kudriavzevii): 0.8 µg/mL (≈ 4.25 µM) | MIC (Cryptococcus neoformans): 3.2 µg/mL (≈ 17 µM)

CCOC(=O)c1c(N)oc2ccc(O)cc12
MIC (Candida tropicalis): 3.2 µg/mL (≈ 14.5 µM) | MIC (Aspergillus niger): 3.2 µg/mL (≈ 14.5 µM) | MIC (Aspergillus flavus): 6.3 µg/mL (≈ 28.5 µM) | MIC (Candida albicans): 1.6 µg/mL (≈ 7.23 µM) | MIC (Pichia kudriavzevii): 12.5 µg/mL (≈ 56.5 µM) | MIC (Cryptococcus neoformans): 12.5 µg/mL (≈ 56.5 µM)

Cc1c(O)ccc(O)c1C
MIC (Candida tropicalis): > 50 µg/mL | MIC (Aspergillus niger): 50 µg/mL (≈ 362 µM) | MIC (Aspergillus flavus): 12.5 µg/mL (≈ 90.5 µM) | MIC (Candida albicans): 50 µg/mL (≈ 362 µM) | MIC (Pichia kudriavzevii): 25 µg/mL (≈ 181 µM) | MIC (Cryptococcus neoformans): 12.5 µg/mL (≈ 90.5 µM)

COC(=O)c1c(N)oc2ccc(O)cc12
MIC (Candida tropicalis): 3.2 µg/mL (≈ 15.4 µM) | MIC (Aspergillus niger): 3.2 µg/mL (≈ 15.4 µM) | MIC (Aspergillus flavus): 12.5 µg/mL (≈ 60.3 µM) | MIC (Candida albicans): 1.6 µg/mL (≈ 7.72 µM) | MIC (Pichia kudriavzevii): 6.3 µg/mL (≈ 30.4 µM) | MIC (Cryptococcus neoformans): 12.5 µg/mL (≈ 60.3 µM)

CCOC(=O)c1c(N)oc2cc(Cl)c(O)cc12
MIC (Candida tropicalis): 12.5 µg/mL (≈ 48.9 µM) | MIC (Aspergillus niger): 25 µg/mL (≈ 97.8 µM) | MIC (Aspergillus flavus): 12.5 µg/mL (≈ 48.9 µM) | MIC (Candida albicans): 12.5 µg/mL (≈ 48.9 µM) | MIC (Pichia kudriavzevii): 25 µg/mL (≈ 97.8 µM) | MIC (Cryptococcus neoformans): 50 µg/mL (≈ 196 µM)

COC(=O)c1c(N)oc2cc(C)c(O)cc12
MIC (Candida tropicalis): 25 µg/mL (≈ 113 µM) | MIC (Aspergillus niger): 12.5 µg/mL (≈ 56.5 µM) | MIC (Aspergillus flavus): 25 µg/mL (≈ 113 µM) | MIC (Candida albicans): 25 µg/mL (≈ 113 µM) | MIC (Pichia kudriavzevii): 3.2 µg/mL (≈ 14.5 µM) | MIC (Cryptococcus neoformans): 12.5 µg/mL (≈ 56.5 µM)

COC(=O)c1c(N)oc2c(C)c(C)c(O)c(Sc3ccccc3)c12
MIC (Candida tropicalis): 25 µg/mL (≈ 72.8 µM) | MIC (Aspergillus niger): 12.5 µg/mL (≈ 36.4 µM) | MIC (Aspergillus flavus): 25 µg/mL (≈ 72.8 µM) | MIC (Candida albicans): 25 µg/mL (≈ 72.8 µM) | MIC (Pichia kudriavzevii): 6.3 µg/mL (≈ 18.3 µM) | MIC (Cryptococcus neoformans): 1.6 µg/mL (≈ 4.66 µM)

OC(Cn1cncn1)(Cn1cncn1)c1ccc(F)cc1F [FLUCONAZOLE]
MIC (Candida tropicalis): 6.3 µg/mL (≈ 20.6 µM) | MIC (Aspergillus niger): 12.5 µg/mL (≈ 40.8 µM) | MIC (Aspergillus flavus): 25 µg/mL (≈ 81.6 µM) | MIC (Candida albicans): 50 µg/mL (≈ 163 µM) | MIC (Pichia kudriavzevii): 12.5 µg/mL (≈ 40.8 µM) | MIC (Cryptococcus neoformans): 6.3 µg/mL (≈ 20.6 µM)

COC(=O)c1c(N)oc2c(C)c(C)c(O)c(Sc3cccc(F)c3)c12
MIC (Candida tropicalis): 50 µg/mL (≈ 138 µM) | MIC (Aspergillus niger): 1.6 µg/mL (≈ 4.43 µM) | MIC (Aspergillus flavus): 3.2 µg/mL (≈ 8.85 µM) | MIC (Candida albicans): > 50 µg/mL | MIC (Pichia kudriavzevii): 25 µg/mL (≈ 69.2 µM) | MIC (Cryptococcus neoformans): 6.3 µg/mL (≈ 17.4 µM)

CCOC(=O)c1c(N)oc2c(C)cc(O)c(C)c12
MIC (Candida tropicalis): 6.3 µg/mL (≈ 25.3 µM) | MIC (Aspergillus niger): 12.5 µg/mL (≈ 50.1 µM) | MIC (Aspergillus flavus): 12.5 µg/mL (≈ 50.1 µM) | MIC (Candida albicans): 6.3 µg/mL (≈ 25.3 µM) | MIC (Pichia kudriavzevii): 3.2 µg/mL (≈ 12.8 µM) | MIC (Cryptococcus neoformans): 12.5 µg/mL (≈ 50.1 µM)

COC(=O)C(C#N)C1=C(Cl)C(=O)C(C)=C(C)C1=O (stereo not drawn)
MIC (Candida tropicalis): 50 µg/mL (≈ 187 µM) | MIC (Aspergillus niger): 25 µg/mL (≈ 93.4 µM) | MIC (Aspergillus flavus): 12.5 µg/mL (≈ 46.7 µM) | MIC (Candida albicans): 50 µg/mL (≈ 187 µM) | MIC (Pichia kudriavzevii): 25 µg/mL (≈ 93.4 µM) | MIC (Cryptococcus neoformans): 6.3 µg/mL (≈ 23.5 µM)

COC(=O)c1c(N)oc2c(C)c(C)c(O)c(Sc3ccc(C)c(C)c3)c12
MIC (Candida tropicalis): 25 µg/mL (≈ 67.3 µM) | MIC (Aspergillus niger): 12.5 µg/mL (≈ 33.7 µM) | MIC (Aspergillus flavus): 3.2 µg/mL (≈ 8.61 µM) | MIC (Candida albicans): 25 µg/mL (≈ 67.3 µM) | MIC (Pichia kudriavzevii): 3.2 µg/mL (≈ 8.61 µM) | MIC (Cryptococcus neoformans): 1.6 µg/mL (≈ 4.31 µM)

COC(=O)c1c(N)oc2cc(Cl)c(O)cc12
MIC (Candida tropicalis): 12.5 µg/mL (≈ 51.7 µM) | MIC (Aspergillus niger): 6.3 µg/mL (≈ 26.1 µM) | MIC (Aspergillus flavus): 6.3 µg/mL (≈ 26.1 µM) | MIC (Candida albicans): 25 µg/mL (≈ 103 µM) | MIC (Pichia kudriavzevii): 25 µg/mL (≈ 103 µM) | MIC (Cryptococcus neoformans): 12.5 µg/mL (≈ 51.7 µM)

COC(=O)c1c(N)oc2c(C)c(C)c(O)cc12
MIC (Candida tropicalis): 50 µg/mL (≈ 213 µM) | MIC (Aspergillus niger): 6.3 µg/mL (≈ 26.8 µM) | MIC (Aspergillus flavus): 25 µg/mL (≈ 106 µM) | MIC (Candida albicans): 50 µg/mL (≈ 213 µM) | MIC (Pichia kudriavzevii): 25 µg/mL (≈ 106 µM) | MIC (Cryptococcus neoformans): 25 µg/mL (≈ 106 µM)

COC(=O)c1c(N)oc2c(C)c(C)c(O)c(Sc3cccc(C)c3)c12
MIC (Candida tropicalis): > 50 µg/mL | MIC (Aspergillus niger): > 50 µg/mL | MIC (Aspergillus flavus): > 50 µg/mL | MIC (Candida albicans): > 50 µg/mL | MIC (Pichia kudriavzevii): > 50 µg/mL | MIC (Cryptococcus neoformans): 1.6 µg/mL (≈ 4.48 µM)

Nc1nc(=O)[nH]cc1F [FLUCYTOSINE]
MIC (Candida tropicalis): 6.3 µg/mL (≈ 48.8 µM) | MIC (Aspergillus niger): 12.5 µg/mL (≈ 96.8 µM) | MIC (Aspergillus flavus): 6.3 µg/mL (≈ 48.8 µM) | MIC (Candida albicans): 6.3 µg/mL (≈ 48.8 µM) | MIC (Pichia kudriavzevii): 12.5 µg/mL (≈ 96.8 µM) | MIC (Cryptococcus neoformans): 12.5 µg/mL (≈ 96.8 µM)

N#Cc1c(N)oc2ccc(O)cc12
MIC (Candida tropicalis): 6.3 µg/mL (≈ 36.2 µM) | MIC (Aspergillus niger): 6.3 µg/mL (≈ 36.2 µM) | MIC (Aspergillus flavus): 12.5 µg/mL (≈ 71.8 µM) | MIC (Candida albicans): 12.5 µg/mL (≈ 71.8 µM) | MIC (Pichia kudriavzevii): 25 µg/mL (≈ 144 µM) | MIC (Cryptococcus neoformans): 12.5 µg/mL (≈ 71.8 µM)
